# Assay results taken from ChEMBL document CHEMBL1132574, “Metallopeptidase inhibitors of tetanus toxin: A combinatorial approach” (J Med Chem, 1999).
# pKi: −log10 of the molar value.
# Biological target: T1, Tetanus toxin (Clostridium tetani (strain Massachusetts / E88), UniProt P04958)
# T1 sequence (P04958 whole entry): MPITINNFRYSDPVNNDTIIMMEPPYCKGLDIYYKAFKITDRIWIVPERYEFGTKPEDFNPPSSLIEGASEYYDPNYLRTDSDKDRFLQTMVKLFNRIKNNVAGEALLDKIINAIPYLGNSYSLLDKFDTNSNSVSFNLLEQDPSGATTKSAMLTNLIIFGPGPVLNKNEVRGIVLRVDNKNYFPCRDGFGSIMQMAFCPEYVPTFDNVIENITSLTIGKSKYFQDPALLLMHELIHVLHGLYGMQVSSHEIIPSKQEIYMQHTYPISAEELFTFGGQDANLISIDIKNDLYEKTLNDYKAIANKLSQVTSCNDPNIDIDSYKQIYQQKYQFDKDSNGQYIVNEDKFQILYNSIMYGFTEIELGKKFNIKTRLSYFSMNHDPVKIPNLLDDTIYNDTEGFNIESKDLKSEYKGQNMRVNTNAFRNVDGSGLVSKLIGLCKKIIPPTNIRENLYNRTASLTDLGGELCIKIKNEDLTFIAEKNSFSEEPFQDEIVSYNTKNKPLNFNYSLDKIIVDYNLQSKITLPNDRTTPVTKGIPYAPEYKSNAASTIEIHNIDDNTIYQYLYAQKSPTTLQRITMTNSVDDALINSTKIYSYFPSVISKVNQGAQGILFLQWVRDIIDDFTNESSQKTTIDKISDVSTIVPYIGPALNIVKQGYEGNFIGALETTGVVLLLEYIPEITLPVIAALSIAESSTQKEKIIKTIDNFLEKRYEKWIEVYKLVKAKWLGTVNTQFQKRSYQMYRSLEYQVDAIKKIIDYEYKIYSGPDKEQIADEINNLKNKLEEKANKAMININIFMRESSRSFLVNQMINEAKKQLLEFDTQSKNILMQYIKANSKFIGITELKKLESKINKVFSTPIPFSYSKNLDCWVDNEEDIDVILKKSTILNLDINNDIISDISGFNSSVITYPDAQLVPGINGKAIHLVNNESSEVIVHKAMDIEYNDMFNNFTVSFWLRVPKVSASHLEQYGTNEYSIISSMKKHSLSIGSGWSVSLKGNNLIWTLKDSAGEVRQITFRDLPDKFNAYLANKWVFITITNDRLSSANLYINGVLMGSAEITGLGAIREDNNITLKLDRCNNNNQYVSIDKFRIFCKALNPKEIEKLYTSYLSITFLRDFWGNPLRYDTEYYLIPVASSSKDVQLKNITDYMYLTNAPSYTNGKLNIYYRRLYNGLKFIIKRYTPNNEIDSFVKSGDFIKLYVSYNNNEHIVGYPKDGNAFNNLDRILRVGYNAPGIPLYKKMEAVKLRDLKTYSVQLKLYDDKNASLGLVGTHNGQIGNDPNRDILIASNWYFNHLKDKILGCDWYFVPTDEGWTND
# Assay: Inhibition of tetanus neurotoxin (TeNt)
# In short: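 TeNt metallopeptidase activity on the fluorescent substrate [Pya⁸⁸]S39-88 (40, 50, 66, 100, 200 μM) in 20 mM Hepes pH 7.4, 100 mM NaCl, 0.1 mM DTT at 37 °C. Inhibitor absent or at 1, 10, 33, 100 μM. Rate read by RP-HPLC as the appearance of fluorescent product [Pya⁸⁸]S77-88. Lineweaver–Burk analysis; mean of three independent experiments in triplicate.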
row,SMILES,pKi
1,N[C@@H](CCS(N)(=O)=O)[C@@H](S)C(=O)N[C@@H](Cc1ccc(O)cc1)C(=O)N[C@@H](Cc1c[nH]cn1)C(=O)O,5.30
2,N[C@@H](CCS(N)(=O)=O)[C@@H](S)C(=O)N[C@@H](Cc1ccc(O)cc1)C(=O)N[C@@H](Cc1cnc[nH]1)C(=O)NCc1ccccc1,5.41
3,NC(=O)CC[C@@H](N)CS,3.60
4,N[C@@H](CS)CCS(N)(=O)=O,4.00
5,N[C@@H](CCS(N)(=O)=O)[C@H](S)C(=O)N[C@@H](Cc1ccc(O)cc1)C(=O)N[C@@H](Cc1c[nH]cn1)C(=O)O,4.82
6,N[C@@H](CCS(N)(=O)=O)[C@H](S)C(=O)N[C@@H](Cc1ccc(O)cc1)C(=O)N[C@@H](Cc1c[nH]cn1)C(=O)NCc1ccccc1,5.17
7,NC(CS)c1cccc(S(N)(=O)=O)c1 (stereo not drawn),4.46
8,N[C@@H](c1cccc(S(N)(=O)=O)c1)[C@@H](S)C(=O)N[C@@H](Cc1ccc(O)cc1)C(=O)N[C@@H](Cc1c[nH]cn1)C(=O)NCc1ccccc1,5.52
9,N[C@H](c1cccc(S(N)(=O)=O)c1)[C@@H](S)C(=O)N[C@@H](Cc1ccc(O)cc1)C(=O)N[C@@H](Cc1c[nH]cn1)C(=O)NCc1ccccc1,5.22
10,N[C@@H](c1cccc(S(N)(=O)=O)c1)[C@H](S)C(=O)N[C@@H](Cc1ccc(O)cc1)C(=O)N[C@@H](Cc1c[nH]cn1)C(=O)NCc1ccccc1,5.02
11,N[C@H](c1cccc(S(N)(=O)=O)c1)[C@H](S)C(=O)N[C@@H](Cc1ccc(O)cc1)C(=O)N[C@@H](Cc1c[nH]cn1)C(=O)NCc1ccccc1,5.40
12,C[C@@H](O)[C@H](NC(=O)[C@H](CCC(=O)O)NC(=O)[C@@H](Cc1ccccc1)NC(=O)C(S)[C@@H](N)CCC(=O)ON)C(=O)O (mixture of isomers),4.00
13,C[C@@H](O)[C@H](NC(=O)[C@H](CCC(=O)O)NC(=O)[C@@H](Cc1ccccc1)NC(=O)C(S)[C@@H](N)CCC(=O)ON)C(=O)N[C@@H](CO)C(=O)O (mixture of isomers),4.10
